Test results: ChEMBL document CHEMBL4316593 (Eur J Med Chem, 2019)
Activity calls are given as the source filed them. No cut-off for these calls is given here.

System: U-87 MG
Test: Cytotoxicity against human U87 cells assessed as reduction in cell proliferation at 100 uM measured after 48 hrs by trypan blue dye-based cell counting analysis
Assay type: functional
Details: U-87MG ATCC
In short: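 Trypan blue viability assay. U87 (MEM, 10% FBS) or LN229 (DMEM, 5% FBS) cells were treated for 48hrs. Screening used 100 μM; the dose-response used 100, 75, 50, 25 and 10 μM. Cells were pelleted at 1200 rpm and live/dead cells counted by automated counter. Mortality % was taken relative to the DMSO control, and IC₅₀ derived from the dose-response curve. Cisplatin served as positive control.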

SMILES	Activity
CC(=O)/C(=N\Nc1ccc([N+](=O)[O-])cc1O)C(=O)c1ccccc1	Active
CC(=O)/C(=N\Nc1cc(S(=O)(=O)O)cc(S(=O)(=O)O)c1O)C(=O)c1ccccc1	inactive
